pEC50: −log10 of the molar value. Numbered stars: 1 amine (or outer) side, 2 acyl side, 3 side chain; on linkers, the order of the positions; unused ones are H or OH. Bridge positions count the residues as written; N and C are the ends. Square brackets hold non-standard residues; d marks the D form. Peptide text beside a SMILES is read from it. N(2-Aminoethyl)Gly = O=C(CN(CCN[*:3])[*:1])[*:2]; Adipoyl = O=C(CCCCC(=O)[*:2])[*:1]; Glutaryl = O=C(CCCC(=O)[*:2])[*:1]; Suc = O=C(CCC(=O)[*:2])[*:1]; Nphe = O=C(O)CNCc1ccccc1
Columns and labels:
[1] = tested on: Caco-2; assay: Ratio of Papp for mannitol to Papp for drug in permeability across apical to basolateral side of human Caco-2 cells; type: ADME, cell-based
[2] = molecular target: Melanocyte-stimulating hormone receptor (Mus musculus, UniProt Q01727); assay: Agonist activity at mouse MC1R expressed in HEK293 cells by beta-galactosidase reporter gene assay; type: functional, cell-based
[3] = molecular target: Melanocortin receptor 3 (Mus musculus, UniProt P33033); assay: Agonist activity at mouse MC3R expressed in HEK293 cells by beta-galactosidase reporter gene assay; type: functional, cell-based
[4] = molecular target: Melanocortin receptor 4 (Mus musculus, UniProt P56450); assay: Agonist activity at mouse MC4R expressed in HEK293 cells by beta-galactosidase reporter gene assay; type: functional, cell-based
[5] = Metabolic stability in Wistar rat brush border membrane vesicles assessed as drug degradation up to 90 mins by HPLC; type: ADME, cell membranes; conditions: read-out: Activity
Method in brief: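 Brush border membrane vesicles from duodenum, jejunum and upper ileum of male Wistar rats (200–250 g), Ca2+ precipitation, 13–18-fold marker-enzyme enrichment. Compound incubated with BBMVs at 37 °C for 90 min; duplicate samples at 0, 15, 30, 45, 60, 90 min, quenched 1:1 with ice-cold methanol, centrifuged, analysed by HPLC.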

[6] = Membrane binding affinity to synthetic dimyristoylphosphatidylcholine/polydiacetylene vesicles assessed as colorimetric response by colorimetric assay; set-up: concentration or dose not given beside the values
Method in brief: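 Peptide added from 0.4 mg/mL stock to vesicles (0.5 mM total lipids, 25 mM Tris-base pH 8), diluted with water; UV–vis absorbance at 640 and 500 nm; %CR = [(PB0 − PBI)/PB0] × 100, PB = Ablue/(Ablue + Ared); duplicates.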

[7] = molecular target: Melanocortin receptor 5 (Mus musculus, UniProt P41149); assay: Agonist activity at mouse MC5R expressed in HEK293 cells by beta-galactosidase reporter gene assay; type: functional, cell-based
[8] = (§1) Metabolic stability in rat serum assessed as drug degradation after 4 hrs; type: ADME, cell-free; conditions: read-out: Activity
[9] = (§2) Metabolic stability in rat serum assessed as drug degradation after 1 hr; type: ADME, cell-free; conditions: read-out: Activity
Method in brief: (§3)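 Incubation in rat serum, sampled at 0, 1, 2 and 5 h; degradation relative to initial concentration.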

[10] = tested on: Serum; assay: as §2; type: ADME, cell-free; conditions: 1 h; method in brief: as §3
[11] = tested on: Serum; assay: Metabolic stability in rat serum assessed as drug remaining after 3 hrs; type: ADME, cell-free
[12] = tested on: Serum; assay: as §1; type: ADME, cell-free; conditions: 4 h
[13] = molecular target: Melanocortin receptor 4 (Mus musculus) (UniProt P56450); assay: Agonist activity at mouse MC4R expressed in HEK293 cells at 100 uM by beta-galactosidase reporter gene assay relative to control; type: functional, cell-based
Method in brief: (§4)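 CRE/β-galactosidase reporter in HEK-293 cells stably expressing the mouse receptor; 6 h peptide exposure with 0.1 mM IBMX; ONPG read at OD 405 nm, normalized to protein content and forskolin (10–4 M) response; % stimulation at highest concentration tested, relative to control; ≥3 independent experiments.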

[14] = molecular target: Melanocortin receptor 3 (Mus musculus) (UniProt P33033); assay: Agonist activity at mouse MC3R expressed in HEK293 cells at 100 uM by beta-galactosidase reporter gene assay relative to control; type: functional, cell-based; method in brief: as §4
Melanocortin receptor 3 (Mus musculus), sequence (P33033 whole entry): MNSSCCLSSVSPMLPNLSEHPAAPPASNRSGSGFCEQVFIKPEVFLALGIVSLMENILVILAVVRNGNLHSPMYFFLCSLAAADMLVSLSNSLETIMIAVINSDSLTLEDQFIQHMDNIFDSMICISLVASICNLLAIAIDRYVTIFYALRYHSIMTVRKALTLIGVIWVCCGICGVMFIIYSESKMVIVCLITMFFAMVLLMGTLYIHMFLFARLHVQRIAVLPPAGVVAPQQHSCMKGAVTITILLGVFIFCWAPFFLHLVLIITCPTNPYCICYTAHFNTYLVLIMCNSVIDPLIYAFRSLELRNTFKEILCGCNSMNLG

Melanocortin receptor 3, sequence (P33033 whole entry): as above
Melanocyte-stimulating hormone receptor, sequence (Q01727 whole entry): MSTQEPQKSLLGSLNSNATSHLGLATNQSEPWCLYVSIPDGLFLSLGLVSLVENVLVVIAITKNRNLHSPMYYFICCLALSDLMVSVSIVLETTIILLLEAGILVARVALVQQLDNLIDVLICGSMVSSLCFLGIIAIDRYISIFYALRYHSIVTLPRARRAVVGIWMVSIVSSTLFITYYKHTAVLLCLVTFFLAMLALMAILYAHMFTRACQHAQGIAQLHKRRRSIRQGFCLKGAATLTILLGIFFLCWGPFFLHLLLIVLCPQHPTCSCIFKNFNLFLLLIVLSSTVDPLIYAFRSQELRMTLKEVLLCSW
Melanocortin receptor 4, sequence (P56450 whole entry): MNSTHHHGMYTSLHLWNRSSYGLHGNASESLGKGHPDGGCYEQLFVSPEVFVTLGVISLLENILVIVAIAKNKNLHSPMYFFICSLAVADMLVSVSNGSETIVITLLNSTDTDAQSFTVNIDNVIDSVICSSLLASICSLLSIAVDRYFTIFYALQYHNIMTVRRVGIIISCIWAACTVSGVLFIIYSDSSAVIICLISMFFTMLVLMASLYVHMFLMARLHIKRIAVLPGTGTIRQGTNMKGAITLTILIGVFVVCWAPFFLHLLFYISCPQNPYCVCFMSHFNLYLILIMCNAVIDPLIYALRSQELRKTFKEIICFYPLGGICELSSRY
Melanocortin receptor 5, sequence (P41149 whole entry): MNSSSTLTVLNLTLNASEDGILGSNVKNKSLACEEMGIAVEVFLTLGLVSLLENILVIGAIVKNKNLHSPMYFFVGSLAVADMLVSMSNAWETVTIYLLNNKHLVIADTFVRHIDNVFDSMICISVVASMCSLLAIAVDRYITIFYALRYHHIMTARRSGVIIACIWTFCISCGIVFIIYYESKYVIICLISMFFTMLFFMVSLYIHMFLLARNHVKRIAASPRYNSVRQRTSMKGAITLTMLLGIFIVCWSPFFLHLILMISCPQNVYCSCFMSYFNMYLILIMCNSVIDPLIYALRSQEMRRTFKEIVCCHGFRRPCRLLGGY
Melanocortin receptor 4 (Mus musculus), sequence (P56450 whole entry): as the sequence (P56450 whole entry) above

| SMILES | pEC50 [2] | pEC50 [3] | pEC50 [4] | metabolised at 1.5 h [5] | Activity [6] | pEC50 [7] | also measured |
| --- | --- | --- | --- | --- | --- | --- | --- |
| CC(=O)NCC(=O)N(CC(=O)N[C@H](Cc1ccccc1)C(=O)N[C@@H](CCCNC(=N)N)C(=O)N[C@@H](Cc1c[nH]c2ccccc12)C(=O)NCC(N)=O)Cc1ccccc1 | 4.93 | < 7.00 | 5.01 | 20% | 31% | 5.46 | metabolised at 1 h [9]: 50% |
| N=C(N)NCCC[C@@H]1NC(=O)CN(Cc2ccccc2)C(=O)[C@H](Cc2ccccc2)NC(=O)CCCCC(=O)NCCN(CC(N)=O)C(=O)[C@H](Cc2c[nH]c3ccccc23)NC1=O (F[Nphe]RW[N(2-Aminoethyl)Gly]-NH2; linker N-5 via Adipoyl) |  |  |  |  | < 30% |  |  |
| N=C(N)NCCC[C@@H]1NC(=O)CN(Cc2ccccc2)C(=O)[C@H](Cc2ccccc2)NC(=O)CCCC(=O)NCCN(CC(N)=O)C(=O)[C@H](Cc2c[nH]c3ccccc23)NC1=O (F[Nphe]RW[N(2-Aminoethyl)Gly]-NH2; linker N-5 via Glutaryl) |  |  |  |  | < 30% |  | Activity [13]: 25% |
| NC(=O)CN1CCNC(=O)CCC(=O)N[C@@H](Cc2ccccc2)C(=O)N(Cc2ccccc2)CC(=O)N[C@@H](CCCN=C(N)N)C(=O)N[C@@H](Cc2c[nH]c3ccccc23)C1=O (F[Nphe]RW[N(2-Aminoethyl)Gly]-NH2; linker N-5 via Suc) | 5.55 | < 7.00 | 5.42 | 5% |  | 5.40 |  |
| N=C(N)NCCC[C@@H]1NC(=O)CN(Cc2ccccc2)C(=O)[C@H](Cc2ccccc2)NC(=O)CCC(=O)NCCN(CC(N)=O)C(=O)[C@H](Cc2c[nH]c3ccccc23)NC1=O (F[Nphe]RW[N(2-Aminoethyl)Gly]-NH2; linker N-5 via Suc) |  |  |  |  | < 30% |  |  |
| N=C(N)NCCC[C@@H]1NC(=O)CN(Cc2ccccc2)C(=O)CN(Cc2ccccc2)C(=O)CCCCC(=O)NCCN(CC(N)=O)C(=O)[C@H](Cc2c[nH]c3ccccc23)NC1=O ([Nphe][Nphe]RW[N(2-Aminoethyl)Gly]-NH2; linker N-5 via Adipoyl) |  |  |  |  | < 30% |  |  |
| NC(=O)CN1CCNC(=O)CCCC(=O)N(Cc2ccccc2)CC(=O)N(Cc2ccccc2)CC(=O)N[C@@H](CCCN=C(N)N)C(=O)N[C@@H](Cc2c[nH]c3ccccc23)C1=O ([Nphe][Nphe]RW[N(2-Aminoethyl)Gly]-NH2; linker N-5 via Glutaryl) | 5.77 | < 7.00 | 5.65 | 5% |  | 6.46 | Ratio [1]: 3 |
| N=C(N)NCCC[C@@H]1NC(=O)CN(Cc2ccccc2)C(=O)CN(Cc2ccccc2)C(=O)CCCC(=O)NCCN(CC(N)=O)C(=O)[C@H](Cc2c[nH]c3ccccc23)NC1=O ([Nphe][Nphe]RW[N(2-Aminoethyl)Gly]-NH2; linker N-5 via Glutaryl) |  |  |  |  | < 30% |  |  |

The next lines start with results.

| pEC50 [2] | pEC50 [3] | pEC50 [4] | metabolised at 1.5 h [5] | Activity [6] | pEC50 [7] | SMILES | also measured |
| --- | --- | --- | --- | --- | --- | --- | --- |
| 6.66 | < 7.00 | 6.19 | 5% | 89% | 6.51 | N=C(N)NCCC[C@@H]1NC(=O)[C@@H](Cc2ccccc2)NC(=O)CN(Cc2ccccc2)C(=O)CCCC(=O)NCCN(CC(N)=O)C(=O)[C@H](Cc2c[nH]c3ccccc23)NC1=O | Ratio [1]: 3; metabolised at 4 h [8]: > 40% |
| 6.30 | 4.92 | 7.15 |  |  | 6.84 | NC(=O)[C@H](Cc1c[nH]c2ccccc12)NC(=O)[C@H](CCCN=C(N)N)NC(=O)[C@@H](Cc1ccccc1)NC(=O)[C@@H](N)Cc1ccccc1 |  |
| 6.42 | < 7.00 | 5.86 | 5% | < 30% | 5.78 | N=C(N)NCCC[C@@H]1NC(=O)[C@@H](Cc2ccccc2)NC(=O)CN(Cc2ccccc2)C(=O)CCC(=O)NCCN(CC(N)=O)C(=O)[C@H](Cc2c[nH]c3ccccc23)NC1=O | Stability [10]: Stable; Stability [11]: Stable; Activity [12]: Stable |
| 6.92 | 5.14 | 7.31 | 5% | 90% | 8.09 | N=C(N)NCCC[C@@H]1NC(=O)[C@@H](Cc2ccccc2)NC(=O)CN(Cc2ccccc2)C(=O)CCCCC(=O)NCCN(CC(N)=O)C(=O)[C@H](Cc2c[nH]c3ccccc23)NC1=O | metabolised at 4 h [8]: > 40% |
| 5.93 | < 7.00 | 5.48 | 5% |  | 6.31 | NC(=O)CN1CCNC(=O)CCCCC(=O)N[C@@H](Cc2ccccc2)C(=O)N(Cc2ccccc2)CC(=O)N[C@@H](CCCN=C(N)N)C(=O)N[C@@H](Cc2c[nH]c3ccccc23)C1=O (F[Nphe]RW[N(2-Aminoethyl)Gly]-NH2; linker N-5 via Adipoyl) |  |
| 6.00 | < 7.00 |  | 5% |  | 5.63 | NC(=O)CN1CCNC(=O)CCCC(=O)N[C@@H](Cc2ccccc2)C(=O)N(Cc2ccccc2)CC(=O)N[C@@H](CCCN=C(N)N)C(=O)N[C@@H](Cc2c[nH]c3ccccc23)C1=O (F[Nphe]RW[N(2-Aminoethyl)Gly]-NH2; linker N-5 via Glutaryl) |  |
| 6.66 | < 7.00 | 8.06 | 20% | < 30% | 7.79 | CC(=O)NCC(=O)N[C@@H](Cc1ccccc1)C(=O)N(CC(=O)N[C@@H](CCCNC(=N)N)C(=O)N[C@@H](Cc1c[nH]c2ccccc12)C(=O)NCC(N)=O)Cc1ccccc1 (HELM PEPTIDE1{[ac].G.F.[O=C(CN(Cc1ccccc1)[*:1])[*:2]].R.W.G.[am]}$$$$V2.0) | Stability [11]: Unstable |
| 6.62 |  | 7.98 | 20% | < 30% | 8.09 | CC(=O)NCC(=O)N(CC(=O)N(CC(=O)N[C@@H](CCCNC(=N)N)C(=O)N[C@@H](Cc1c[nH]c2ccccc12)C(=O)NCC(N)=O)Cc1ccccc1)Cc1ccccc1 (HELM PEPTIDE1{[ac].G.[O=C(CN(Cc1ccccc1)[*:1])[*:2]].[O=C(CN(Cc1ccccc1)[*:1])[*:2]].R.W.G.[am]}$$$$V2.0) | Activity [14]: 40%; Stability [11]: Unstable |
| 6.00 | < 7.00 | 5.77 | 5% |  | 6.49 | NC(=O)CN1CCNC(=O)CCCCC(=O)N(Cc2ccccc2)CC(=O)N(Cc2ccccc2)CC(=O)N[C@@H](CCCN=C(N)N)C(=O)N[C@@H](Cc2c[nH]c3ccccc23)C1=O ([Nphe][Nphe]RW[N(2-Aminoethyl)Gly]-NH2; linker N-5 via Adipoyl) |  |
| 6.21 | < 7.00 | 5.71 | 5% | < 30% | 5.53 | N=C(N)NCCC[C@@H]1NC(=O)CN(Cc2ccccc2)C(=O)CN(Cc2ccccc2)C(=O)CCC(=O)NCCN(CC(N)=O)C(=O)[C@H](Cc2c[nH]c3ccccc23)NC1=O ([Nphe][Nphe]RW[N(2-Aminoethyl)Gly]-NH2; linker N-5 via Suc) |  |

Reference: ChEMBL document CHEMBL1159118, “The effect of backbone cyclization on PK/PD properties of bioactive peptide-peptoid hybrids: the melanocortin agonist paradigm” (Bioorg Med Chem, 2010)
